In article PMC6467724 (Journal of medicinal chemistry, 2018):

Legend:
[1] = Microsomal stability assay, mouse liver microsomes; assay type: in vitro ADME, mouse (male CD-1); conditions: for Clhep (hepatic clearance), Mouse: predicted from Clint, Qh 90 mL/min/kg
[2] = PK and tissue distribution assay, single oral dose; assay type: in vivo, BALB/c mice; conditions: for concentration at 4 h: BALB/c, mouse, po, 25 mg/kg
[3] = Microsomal stability assay, human liver microsomes; assay type: in vitro ADME; conditions: for Clhep (hepatic clearance), Human: predicted from Clint, Qh 21 mL/min/kg
[4] = Microsomal stability assay, rat liver microsomes; assay type: in vitro ADME, rat (male Sprague-Dawley); conditions: for Clhep (hepatic clearance), Rat: predicted from Clint, Qh 70 mL/min/kg
Y strain T. cruzi CYP51A [5] = test: CYP51 activity inhibition; assay type: biochemical, Trypanosoma cruzi; conditions: Figure S1
How it was run: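 Y-strain T. cruzi CYP51A was expressed in E. coli and purified. Substrate was [3-3H]eburicol at 50 μM final and test compound at 1.1 μM final. After 60 s preincubation at 37 °C, 100 μM NADPH started the reaction. It ran 60 min, EtOAc extraction stopped it, and % inhibition was measured in triplicate, mean ± SD.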

L. infantum CYP51 = L. infantum CYP51 (Leishmania infantum, UniProt A2TEF2); test: Spectral titration; assay type: binding; conditions: 0.5 μM CYP51, inhibitor 0.1–1 μM
Y strain T. cruzi CYP51A [6] = test: Spectral titration; assay type: binding, Trypanosoma cruzi; conditions: 0.5 μM CYP51, inhibitor 0.1–1 μM
How it was run: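 Y-strain T. cruzi CYP51A was expressed in E. coli and purified. It was titrated at 0.5 μM with test compound (0.1–1 μM) in 5 cm pathlength cuvettes. Difference spectra were read as Δ(A430−A411). Apparent dissociation constants came from nonlinear fits of absorbance change versus ligand concentration to the Morrison quadratic (tight-binding) equation.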

[7] = Mouse acute toxicity assay; assay type: in vivo; conditions: single oral dose 200 mg/kg, mice n=3, 48 h
[8] = mice, oral doses up to 200 mg/kg; cited from earlier work
[9] = mouse pooled liver microsomes 0.5 mg/mL, 1 μM test compound
[10] = Balb/c mice, single oral dose 25 mg/kg
[11] = human pooled liver microsomes 0.5 mg/mL, 1 μM test compound
[12] = rat pooled liver microsomes 0.5 mg/mL, 1 μM test compound
[13] = 4 hours after single oral 25 mg/kg, Balb/c mice, ±SEM, n=2, nd = below 0.1 μM

Row | Clint (estimated intrinsic clearance), Mouse [1, 9] [mL/min/kg body weight] | Clhep (hepatic clearance), Mouse [1] [mL/min/kg body weight] | Plasma life time (time until the compound becomes undetectable) [2, 10] [h] | Clint (estimated intrinsic clearance), Human [3, 11] [mL/min/kg body weight] | Clhep (hepatic clearance), Human [3] [mL/min/kg body weight] | Clhep (hepatic clearance), Rat [4] [mL/min/kg body weight] | Clint (estimated intrinsic clearance), Rat [4, 12] [mL/min/kg body weight] | Compound | other results
1 | 105 | 48.4 | 10 | 22.3 | 10.8 | 20.8 | 29.7 | O=C(N[C@@H](Cn1ccnc1)c1ccc(-c2ccc(F)cc2)cc1Cl)c1ccc(-c2nnc(-c3ccccn3)o2)cc1 [Compound 2, (R)-N-(1-(3-Chloro-4´-fluoro-[1,1´-biphenyl]-4-yl)-2-(1H-imidazol-1-yl)ethyl)-4-(5-(pyridin-2-yl)-1,3,4-oxadiazol-2-yl)benzamide] | –
2 | 220 | 63.9 | <16 | 21.2 | 10.6 | 45.6 | 131 | [2H]c1c([2H])c([2H])c(-c2ccc([C@H](Cn3ccnc3)NC(=O)c3ccc(-c4nnc(-c5ccccc5)o4)cc3)c(Cl)c2)c([2H])c1[2H] [Compound 5, (R)-N-(1-(3-Chloro-[1,1´-biphenyl]-4-yl-2´,3´,4´,5´,6´-d5)-2-(1H-imidazol-1-yl)ethyl)-4-(5-phenyl-1,3,4-oxadiazol-2-yl)benzamide] | concentration at 4 h ([2]; blood): 4 ± 2 µM; concentration at 4 h ([2]; brain): 0.2 µM; concentration at 4 h ([2]; heart): 3 ± 0.5 µM; concentration at 4 h ([2]; lung): 26 ± 4 µM; Cp,max, fold lower (vs compound 4) ([2]; single oral 25 mg/kg): 2 fold
3 | 34.2 | 24.8 | <10 | 20.9 | 10.5 | 46.9 | 142 | O=C(N[C@@H](Cn1ccnc1)c1ccc(-c2ccccc2)cc1Cl)c1ccc(-c2nnc(-c3ccccc3)o2)cc1 [Compound 4, (R)-N-(1-(3-Chloro-[1,1´-biphenyl]-4-yl)-2-(1H-imidazol-1-yl)ethyl)-4-(5-phenyl-1,3,4-oxadiazol-2-yl)benzamide] | Plasma Cp, max ([2]; Balb/c mice, single oral dose 25 mg/kg, nd = below 0.1 μM (detection limit)): 28 µM
4 | 87.7 | 44.4 | – | 16.5 | 9.24 | 33.5 | 64.3 | O=C(N[C@@H](Cn1ccnc1)c1ccc(Cl)cc1Cl)c1ccc(-c2nnc(-c3ccc(OCC(F)(F)F)cc3F)o2)cc1 [Compound 8, (R)-N-(1-(2,4-Dichlorophenyl)-2-(1H-imidazol-1-yl)ethyl)-4-(5-(2-fluoro-4-(2,2,2-trifluoroethoxy)phenyl)-1,3,4-oxadiazol-2-yl)benzamide] | –
5 | 127 | 52.6 | – | 11.6 | 7.46 | 31.7 | 58.1 | CS(=O)(=O)c1ccc(-c2ccc([C@H](Cn3ccnc3)NC(=O)c3ccc(-c4nnc(-c5ccccc5)o4)cc3)c(Cl)c2)cc1 [Compound 6, (R)-N-(1-(3-Chloro-4´-(methylsulfonyl)-[1,1´-biphenyl]-4-yl)-2-(1H-imidazol-1-yl)ethyl)-4-(5-phenyl-1,3,4-oxadiazol-2-yl)benzamide] | Oral bioavailability ([2]; single oral 25 mg/kg, no trace in plasma or tissues except intestine): not orally bioavailable
6 | 59.8 | 35.9 | – | 13.9 | 8.35 | 23.6 | 35.5 | O=C(N[C@@H](Cn1ccnc1)c1ccc(-c2ccc(F)cc2)cc1Cl)c1ccc(-c2nnc(-c3ccccc3)o2)cc1 [VFV-Cl, (R)-N-(1-(3-Chloro-4´-fluoro-[1,1´-biphenyl]-4-yl)-2-(1H-imidazol-1-yl)ethyl)-4-(5-phenyl-1,3,4-oxadiazol-2-yl)benzamide] | Increase of concentrations in tissues at 50 mg/kg ([2]; 50 mg/kg vs 25 mg/kg, data not shown): about 1.5 fold; Metabolism ([M+34] metabolite) when extracted from mice plasma ([2]; 3 and 10 h after single oral 25 mg/kg, HPLC (Figure 4)): almost no metabolism
7 | – | – | – | – | – | – | – | O=C(N[C@@H](Cn1ccnc1)c1ccc(Cl)cc1Cl)c1ccc(-c2nnc(-c3ccccc3)o2)cc1 [VNI, (R)-N-(1-(2,4-dichlorophenyl)-2-(1H-imidazol-1-yl)ethyl)-4-(5-phenyl-1,3,4-oxadiazol-2-yl)benzamide] | Acute toxicity [8]: no acute toxicity

Row | Compound | Clint (estimated intrinsic clearance), Mouse [1, 9] [mL/min/kg body weight] | Clhep (hepatic clearance), Mouse [1] [mL/min/kg body weight] | Plasma life time (time until the compound becomes undetectable) [2, 10] [h] | Clint (estimated intrinsic clearance), Human [3, 11] [mL/min/kg body weight] | Clhep (hepatic clearance), Human [3] [mL/min/kg body weight] | Clhep (hepatic clearance), Rat [4] [mL/min/kg body weight] | Clint (estimated intrinsic clearance), Rat [4, 12] [mL/min/kg body weight] | other results
8 | O=C(N[C@@H](Cn1ccnc1)c1ccc(Cl)cc1Cl)c1ccc(-c2nnc(-c3ccc(F)c(F)c3)o2)cc1 [Compound 9, (R)-N-(1-(2,4-Dichlorophenyl)-2-(1H-imidazol-1-yl)ethyl)-4-(5-(3,4-difluorophenyl)-1,3,4-oxadiazol-2-yl)benzamide] | 55.8 | 34.5 | – | 7.53 | 5.54 | 21.4 | 30.9 | Inhibition of Y strain T. cruzi CYP51A enzymatic activity (Y strain T. cruzi CYP51A [5]): stronger potency; Apparent binding affinity to L. infantum CYP51 (L. infantum CYP51): low nanomolar concentration range; Apparent binding affinity to Y strain T. cruzi CYP51A (Y strain T. cruzi CYP51A [6]): low nanomolar concentration range; Acute toxicity, clinical observation [7]: No detectable side effects
9 | O=C(N[C@@H](Cn1ccnc1)c1c(F)cc(-c2ccc(F)cc2)cc1F)c1ccc(-c2nnc(-c3ccccc3)o2)cc1 [Compound 7, (R)-N-(2-(1H-Imidazol-1-yl)-1-(3,4´,5-trifluoro-[1,1′-biphenyl]-4-yl)ethyl)-4-(5-phenyl-1,3,4-oxadiazol-2-yl)benzamide] | 237 | 65.2 | >24 | 19.4 | 10.1 | 31.1 | 55.8 | Inhibition of Y strain T. cruzi CYP51A enzymatic activity (Y strain T. cruzi CYP51A [5]): completely inhibited; Apparent binding affinity to L. infantum CYP51 (L. infantum CYP51): low nanomolar concentration range; Apparent binding affinity to Y strain T. cruzi CYP51A (Y strain T. cruzi CYP51A [6]): low nanomolar concentration range; Acute toxicity, clinical observation [7]: No detectable side effects
10 | (R)-N-(1-(3-Chloro-4´-(trifluoromethyl)-[1,1´-biphenyl]-4-yl)-2-(1H-imidazol-1-yl)ethyl)-4-(5-(pyridin-4-yl)-1,3,4-oxadiazol-2-yl)benzamide [Compound 3] | 99.0 | 47.1 | – | 23.5 | 11.1 | 29.9 | 52.3 | t½ (in vitro half-life), Mouse [1, 9]: 55 min; Tissue distribution, Heart [2, 13]: 0.1 µM; Tissue distribution, Liver [2, 13]: 0.4 µM; Tissue distribution, Lung [2, 13]: 1 ± 1 µM; t½ (in vitro half-life), Human [3, 11]: 53 min; t½ (in vitro half-life), Rat [4, 12]: 54 min
11 | O=C(N[C@@H](Cn1ccnc1)c1ccc(-c2ccc(F)cc2)cc1F)c1ccc(-c2nnc(-c3ccccc3)o2)cc1 [VFV, (R)-N-(1-(3,4′-difluoro-[1,1′-biphenyl]-4-yl)-2-(1H-imidazol-1-yl)ethyl)-4-(5-phenyl-1,3,4-oxadiazol-2-yl)benzamide, reference compound] | 145 | 55.6 | >24 | 29.9 | 12.3 | 14.2 | 17.7 | Acute toxicity [8]: no acute toxicity
